From ChEMBL document CHEMBL4715833, “Design, synthesis, in-vitro, in-vivo and in-silico studies of pyrrolidine-2,5-dione derivatives as multitarget anti-inflammatory agents” (Eur J Med Chem, 2020)

Tests used:
Mus musculus [1] = assay: Antiinflammatory activity against carrageenan-induced paw edema in Swiss mouse assessed as inhibition of paw edema at 50 mg/kg administered 30 mins prior to carrageenan challenge and measured after 5 hrs by […]-method (reference value: 7.31 +/- 3.204%); type: functional; settings: time 5.5 hrs
[2] = Acute toxicity in Swiss albino mouse assessed as clinical changes in defecation at 1000 mg/kg, ip administered as single dose measured after 4 hrs; type: organism-based; settings: in vivo
Procedure, shortened: (§1)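 Swiss albino mice of either sex (30-35 g), kept at 22-25 °C on a 12 h light/dark cycle with free food and water. Single i.p. dose; controls received normal saline 10 mL/kg. Animals were watched at random for allergic or abnormal behavioural signs during the first 4 h.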

[3] = Acute toxicity in Swiss albino mouse assessed as clinical changes in respiratory rate at 1000 mg/kg, ip administered as single dose measured after 4 hrs; type: organism-based; settings: in vivo; procedure, shortened: as §1
[4] = Acute toxicity in Swiss albino mouse assessed as clinical changes in fur at 1000 mg/kg, ip administered as single dose measured after 4 hrs; type: organism-based; settings: in vivo; procedure, shortened: as §1
[5] = Acute toxicity in Swiss albino mouse assessed as tremor at 1000 mg/kg, ip administered as single dose measured after 4 hrs; type: organism-based; settings: in vivo; procedure, shortened: as §1
[6] = Acute toxicity in Swiss albino mouse assessed as clinical changes in piloerection at 1000 mg/kg, ip administered as single dose measured after 4 hrs; type: organism-based; settings: in vivo; procedure, shortened: as §1
Mus musculus [7] = assay: Antiinflammatory activity in ip dosed leukotriene-induced paw edema in Balb/c mouse assessed as inhibition of paw edema administered 1 hr prior to leukotriene challenge and measured up to 5 hrs; type: functional, organism-based; settings: time 2-6 hrs
Procedure, shortened: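 BALB/c mice of either sex (30–35 g), 8 per group, dosed i.p. with 10% DMSO, reference drug or compound (100 mg/kg). After 1 h, subplantar irritant: PGE2 0.01 µg/ml, bradykinin 20 µg/ml, histamine 0.1 ml of 1 mg/ml, or leukotriene 10 µg/ml.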

[8] = Acute toxicity in Swiss albino mouse assessed as changes in central nervous system at 1000 mg/kg, ip administered as single dose measured after 4 hrs; type: organism-based; settings: in vivo; procedure, shortened: as §1
Mus musculus [9] = assay: Antiinflammatory activity against carrageenan-induced paw edema in Swiss mouse assessed as inhibition of paw edema at 50 mg/kg administered 30 mins prior to carrageenan challenge and measured after 4 hrs by […]-method (reference value: 14.46 +/- 1.568%); type: functional; settings: time 4.5 hrs
[10] = Acute toxicity in Swiss albino mouse assessed as ptosis at 1000 mg/kg, ip administered as single dose measured after 4 hrs; type: organism-based; settings: in vivo; procedure, shortened: as §1
Mus musculus [11] = assay: Antiinflammatory activity against carrageenan-induced paw edema in Swiss mouse assessed as inhibition of paw edema at 25 mg/kg administered 30 mins prior to carrageenan challenge and measured after 1 hr by […]-method (reference value: 7.66 +/- 3.753%); type: functional; settings: 1.5 h, time 90 min
Mus musculus [12] = assay: Antiinflammatory activity against carrageenan-induced paw edema in Swiss mouse assessed as inhibition of paw edema at 25 mg/kg administered 30 mins prior to carrageenan challenge and measured after 4 hrs by […]-method (reference value: 14.46 +/- 1.568%); type: functional; settings: time 4.5 hrs
[13] = Acute toxicity in Swiss albino mouse assessed as mortality at 1000 mg/kg, ip administered as single dose measured after 24 hrs; type: organism-based; settings: in vivo
Procedure, shortened: (§2)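 Swiss albino mice of either sex (30-35 g), housed at 22-25 °C with 12 h light/dark and free food and water. Single i.p. dose; the saline control got 10 mL/kg. Deaths were counted 24 h after dosing. Dose table lists groups of 8 male and 8 female mice given 5 to 2000 mg/kg.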

[14] = Acute toxicity in ip dosed Swiss albino mouse assessed as mortality administered as single dose; type: organism-based; settings: in vivo; procedure, shortened: as §2
Mus musculus [15] = assay: Antiinflammatory activity against carrageenan-induced paw edema in Swiss mouse assessed as inhibition of paw edema at 25 mg/kg administered 30 mins prior to carrageenan challenge and measured after 5 hrs by […]-method (reference value: 7.31 +/- 3.204%); type: functional; settings: time 5.5 hrs
Mus musculus [16] = assay: Antiinflammatory activity against carrageenan-induced paw edema in Swiss mouse assessed as inhibition of paw edema at 25 mg/kg administered 30 mins prior to carrageenan challenge and measured after 3 hrs by […]-method (reference value: 11.41 +/- 3.069%); type: functional; settings: time 3.5 hrs
Homo sapiens = species on record: Homo sapiens; assay: Selectivity index, ratio of IC50 for sheep COX1 to IC50 for recombinant human COX2 expressed in baculovirus infected Sf21 cells
Procedure, shortened: (§3)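 Enzymes activated for 5 min on ice with cofactor solution of 0.9 mM glutathione, hematin and 0.24 mM TMPD in 0.1 M Tris-HCl pH 8.0; COX-2 at 300 units/ml. Reaction started with 30 mM arachidonic acid stock, run 5 min, absorbance read at 570 nm. IC50 taken from inhibition-vs-concentration plots as means of three determinations. SI = IC50(COX-1)/IC50(COX-2).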

Mus musculus [17] = assay: Antiinflammatory activity against carrageenan-induced paw edema in Swiss mouse assessed as inhibition of paw edema at 100 mg/kg administered 30 mins prior to carrageenan challenge and measured after 3 hrs by […]-method (reference value: 11.41 +/- 3.069%); type: functional; settings: time 3.5 hrs
Mus musculus [18] = assay: Antiinflammatory activity against carrageenan-induced paw edema in Swiss mouse assessed as inhibition of paw edema at 50 mg/kg administered 30 mins prior to carrageenan challenge and measured after 1 hr by […]-method (reference value: 7.66 +/- 3.753%); type: functional; settings: 1.5 h, time 90 min
Mus musculus [19] = assay: Antiinflammatory activity against carrageenan-induced paw edema in Swiss mouse assessed as inhibition of paw edema at 100 mg/kg administered 30 mins prior to carrageenan challenge and measured after 2 hrs by […]-method (reference value: 7.39 +/- 2.475%); type: functional; settings: time 2.5 hrs
[20] = biological target: T1, Prostaglandin G/H synthase 1 (Ovis aries, UniProt P05979); assay: Inhibition of sheep COX1 using arachidonic acid as substrate preincubated for 5 mins followed by substrate addition and measured after 5 mins by UV-visible spectrophotometric method; procedure, shortened: as §3
T1 sequence (P05979 whole entry): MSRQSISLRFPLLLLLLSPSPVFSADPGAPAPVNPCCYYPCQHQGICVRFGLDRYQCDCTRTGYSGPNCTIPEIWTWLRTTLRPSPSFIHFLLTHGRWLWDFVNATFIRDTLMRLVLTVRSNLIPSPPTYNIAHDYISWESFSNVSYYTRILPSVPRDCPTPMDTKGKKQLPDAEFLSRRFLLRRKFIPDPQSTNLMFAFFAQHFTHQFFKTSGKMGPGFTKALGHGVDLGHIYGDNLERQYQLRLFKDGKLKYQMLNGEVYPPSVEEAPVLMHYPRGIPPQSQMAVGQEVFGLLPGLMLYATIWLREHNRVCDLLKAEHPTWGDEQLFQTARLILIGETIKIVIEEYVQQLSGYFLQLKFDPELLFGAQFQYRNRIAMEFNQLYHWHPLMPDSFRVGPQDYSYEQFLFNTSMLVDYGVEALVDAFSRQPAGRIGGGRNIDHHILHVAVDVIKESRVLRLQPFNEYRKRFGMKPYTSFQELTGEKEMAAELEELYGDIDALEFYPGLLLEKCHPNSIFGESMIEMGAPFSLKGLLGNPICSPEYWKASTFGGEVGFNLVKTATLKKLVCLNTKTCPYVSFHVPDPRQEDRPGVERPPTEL

[21] = Acute toxicity in Swiss albino mouse assessed as drowsiness at 1000 mg/kg, ip administered as single dose measured after 4 hrs; type: organism-based; settings: in vivo; procedure, shortened: as §1

SMILES | inhibition in vivo at 50 mg/kg (Mus musculus [1]) [%] | Activity [2] | Activity [3] | Activity [4] | Activity [5] | Activity [6] | inhibition (Mus musculus [7]) | Activity [8] | inhibition in vivo at 50 mg/kg (Mus musculus [9]) [%] | Activity [10] | inhibition in vivo at 25 mg/kg (Mus musculus [11]) [%] | inhibition in vivo at 25 mg/kg (Mus musculus [12]) [%] | Activity [13] | LD50 [14] [mg/kg] | inhibition in vivo at 25 mg/kg (Mus musculus [15]) [%] | inhibition in vivo at 25 mg/kg (Mus musculus [16]) [%] | Ratio IC50 (Homo sapiens) | inhibition in vivo at 100 mg/kg (Mus musculus [17]) [%] | inhibition in vivo at 50 mg/kg (Mus musculus [18]) [%] | inhibition in vivo at 100 mg/kg (Mus musculus [19]) [%] | other results
Cc1ccc(C(=O)CC2CC(=O)N(c3ccc(S(N)(=O)=O)cc3)C2=O)cc1 (centres undefined) | 59.3 | Non-Toxic | Non-Toxic | Non-Toxic | Non-Toxic | Non-Toxic | Dose-dependent effect | Non-Toxic | 57.3 | Non-Toxic | 45.6 | 54.2 | Non-Toxic | 1000 | 56.6 | 51.5 | 31.5 | 61.6 | 51.5 | 63.8 | IC50 [20]: 30.9 µM; Activity [21]: Non-Toxic
O=C1CCCCC1C1CC(=O)N(Cc2ccccc2)C1=O (centres undefined) | 47.8 | Non-Toxic | Non-Toxic | Non-Toxic | Non-Toxic | Non-Toxic | Dose-dependent effect | Non-Toxic | 44.5 | Non-Toxic | 24.3 | 27.8 | Non-Toxic | 1000 | 23.4 | 23.3 | 3.13 | 51.6 | 34.5 | 49.6 | IC50 [20]: 62.6 µM; Activity [21]: Non-Toxic
